# Test results taken from ChEMBL document CHEMBL4513216, “Probing the Open Global Health Chemical Diversity Library for Multistage-Active Starting Points for Next-Generation Antimalarials” (ACS Infect Dis, 2020).
# Assay: Toxicity liver stage against HepG2, at 10uM
# Assay type: cell-based
# Design: test concentration 10 uM, cell line HepG2-A16-CD81EGFP
# Conditions: human, HepG2-A16-CD81EGFP cells; read-out: INHIBITION
# Outline: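 Uninfected HepG2-A16-CD81EGFP cells, 3 × 10^3 per well, 1536-well, plated on prespotted compound at 10 μM final, parasite-free screening media added to match infected plates; puromycin 10 μM positive, DMSO 0.5% negative; run in parallel with 48 h PbLuc assay at 37 °C, 5% CO2; viability by CellTiter-Glo luminescence, normalized to controls.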
row,Structure (SMILES),cytotoxicity at 10 µM [%]
1,CCN(CC)c1nc2sc(C(=O)NCC(=O)OC)cc2s1,1.05
2,CCOc1ccc(NC(=O)c2[nH]c(C)cc2C)cc1CO,21.3
3,Cc1nn(C)c(N(C)C)c1CNCc1nnc2n1CCCCC2,-5.68
4,Cc1cnn(CC2CCCCN2Cc2nccn2CC(F)(F)F)c1 (stereo unspecified),-13.7
5,CCc1cnc(CN(C)C2CCN(CC3CCOCC3)C2)o1 (stereo unspecified),-13.4
6,CCN(CC(=O)N(C)C)C(=O)c1nc(C)n(-c2ccccc2Cl)n1,7.3
7,N#Cc1ccc(C(=O)N2CCn3c(Cn4cccn4)cnc3C2)cc1,3.09
8,Cc1nn(C)cc1S(=O)(=O)N[C@@H]1CCC[C@@H](n2ccnc2)[C@@H]1O,0.651
9,Cc1nc(N2CCCCC2)ncc1-c1cc(=O)[nH]c(N2CCCC2)n1,1
10,Cc1c(CCC(=O)N2CCCC2c2ccnc(N(C)C)c2)cnn1C (stereo unspecified),0.469
11,Cc1c[nH]nc1C1CCN(S(=O)(=O)N(C)C)C1 (stereo unspecified),-13
12,CCNC(=O)[C@@H]1C[C@@H](NC(=O)c2ccsc2)CN1CCCSC,-117
13,CCc1ncc2c(n1)CN(Cc1nc(-c3ccoc3)no1)CC2,1.61
14,NC(=O)N1CCC2(CC1)CN(Cc1cccnc1)C(=O)CO2,3.63
15,Cc1ccc(NC(=O)CNC(C)CN2CCOCC2)c(F)c1 (stereo unspecified),-51.8
16,CNC(=O)C1CCN(c2cc(C3CCNCC3)nc(C)n2)C1 (stereo unspecified),-6.43
17,Cc1cc(NC(=O)N2CCN(C)CC2C)n(CCC#N)n1 (stereo unspecified),2.35
18,CCN(CC)S(=O)(=O)NC1CCCc2nc(-c3ccccc3)ncc21 (stereo unspecified),17.2
19,COCCN(C)C(=O)c1nc2c(s1)CCCN2S(C)(=O)=O,-143
20,CN1CCCN(c2nccc(-c3cncnc3C3CCCCC3)n2)CC1,-6.25
21,Cn1cnnc1C1CCCN(C(=O)NCc2ccccc2)C1 (stereo unspecified),-14
22,COc1ccc(NC(=O)CCN2CC=C(c3cnn(C)c3)CC2)c(C)c1,-4.08
23,COc1ccc(CCN2CCCC(Cn3nc(C)nc3C)C2)cc1 (stereo unspecified),-3.34

row,Structure (SMILES),cytotoxicity at 10 µM [%]
1,Cn1cc(CNCCOc2ccc(F)c(F)c2)c(-c2cccnc2)n1,-2.53
2,CC(NC(=O)NCCCc1n[nH]c(N)c1C#N)c1ccccc1F (stereo unspecified),-3.6
3,Cc1cnn(CC(C)NCc2ccc(C#N)cc2)c1 (stereo unspecified),-11.8
4,Cc1cccc(CN2CCCC3(CCN(C4CCSCC4)C3)C2=O)c1 (stereo unspecified),2.55
5,Cc1cnn(CC2CCCN2C(=O)c2sccc2C#N)c1 (stereo unspecified),12.3
6,Cc1ccc([C@@H]2CN(S(=O)(=O)c3cc(C)ccc3F)C[C@H]2N(C)C)cc1,-7.21
7,Cc1noc(CNc2ccc(C(=O)N3CCCC(C)C3)cc2C)n1 (stereo unspecified),-4.07
8,O=c1[nH]cc(Nc2ccc(Cl)cc2)c(=O)[nH]1,18.4
9,CCC(O)CN1CCN(C(=O)Cc2ccccc2Cl)CC1 (stereo unspecified),-7.98
10,Cc1cccc(CNc2n[nH]c(C)n2)c1,-4.09
11,Cc1cnn(CCNCC(O)c2ccc(S(C)(=O)=O)cc2)c1 (stereo unspecified),1.1
12,Cc1nc(CN2CCCC2Cn2ccnc2C(C)C)nc2ccccc12 (stereo unspecified),-56.8
13,CCc1noc(CN(Cc2ccc3c(c2)OCO3)C2CCCC2)n1,-0.315
14,Cc1cccc(C)c1OC1CN(C(=O)C2CCN(C(=O)N(C)C)CC2)C1,2.69
15,Cc1noc(C)c1CNC(=O)N1Cc2ccccc2N(C)CC1C (stereo unspecified),-2.42
16,O=C(CCN1CCCCC1)Nc1c2c(cc3c1CCC3)CCC2,4.29
17,OC(CNCCn1cccn1)c1ccc(Br)cc1 (stereo unspecified),-19.9
18,CCc1nc(C2CCCN2C(=O)c2ccc(=O)n(CC)n2)no1 (stereo unspecified),2.72
19,NCC(CO)Cc1ccc(OC(F)(F)F)cc1 (stereo unspecified),8.65
20,CC(c1nc(C(C)(C)C)no1)N1CCN(C(=O)CN2CCOCC2)CC1 (stereo unspecified),-3.51
21,CCCc1noc(C(C)N2CCN(Cc3nc(C)c(C)o3)CC2)n1 (stereo unspecified),-10.6
22,N#Cc1ccnc(N2CCN(C(=O)NC3CCS(=O)(=O)C3)CC2)c1 (stereo unspecified),-6.83
23,COc1ccccc1Oc1ncccc1CNC(=O)C1(C)CCCNC1 (stereo unspecified),-2.56

row,Structure (SMILES),cytotoxicity at 10 µM [%]
1,Cc1nn(C)cc1-c1cc(-c2cn(C)nc2C)n(CC(=O)NC2CC2)n1,4.46
2,CS(=O)(=O)N1CC[C@H]2O[C@H](C(=O)NCCc3ccncc3)CC[C@H]21,4.41
3,CC(C)(C)c1ncc2c(n1)CN(c1cc(NCCO)nc(N)n1)C2,3.5
4,CCC(O)CN1CCN(C(=O)c2cc(Cl)cc3cccnc23)CC1 (stereo unspecified),-13.7
5,Cc1nccc(-c2cccc(NCC(=O)N3CCc4sccc4C3)c2)n1,1.06
6,Cc1cccc(CN2C[C@H]3CCC[C@@]3(COCc3csc(C)n3)C2)n1,14.3
7,Cn1ccc(C(=O)NC2CCN(c3ncccn3)CC2)cc1=O,-7.32
8,Cc1nn(C)c(C)c1CCC(=O)Nc1cccn(C)c1=O,-1.96
9,Cc1cc(C(=O)N2CCCC2)ccc1NCC(=O)N1CCOCC1,-5
10,Cc1ccc(SC2CCCC2)c(C(=O)NCCO)c1,-45.3
11,O=C(c1ccccn1)N1CCC2(COc3ncccc3S(=O)(=O)N2)C1 (stereo unspecified),8.96
12,CN(CCN1CCOCC1)C(=O)CCCOCCc1ccccc1,-1.28
13,Cc1nn(CCCNC(=O)C2CCN(S(C)(=O)=O)CC2)cc1Cl,-1.94
14,CNC(=O)NC(C)c1c(F)cccc1Cl (stereo unspecified),-6.2
15,CCCc1cc(N2CCC(Cc3cccc(C(N)=O)c3)C2)nc(C)n1 (stereo unspecified),-1.62
16,CC(=O)N1CCCC(c2ccc(N3CCN(C)CC3)cn2)C1 (stereo unspecified),-28.9
17,CCn1nc2c(cc1=O)CN(CCCOc1ccc(C#N)cc1)CC2,14
18,COc1ccc(NC(C)c2ccc(C#N)cc2)cc1N1CCCC1=O (stereo unspecified),-7.43
19,COc1ccc(OC)c(C(C)Nc2nc3c(C)nn(C)c3c(=O)n2C)c1 (stereo unspecified),-15
20,O=C(NCCc1nccs1)N1CCC(n2cccc2)CC1,5.87
21,Cc1cccc(NC(=O)N2Cc3c(CN(C)C)nn(C)c3C2)c1,7.77
22,CCCc1nc(N2CC[C@@H](c3ccc4c(c3)OCO4)[C@H](O)C2)no1,-9.87
23,CC(C)C(=O)NC(Cc1cc(N(C)C)nc(C2CC2)n1)c1ccccc1 (stereo unspecified),3.37

row,Structure (SMILES),cytotoxicity at 10 µM [%]
1,Cn1nc2c(cc1=O)CN(CC1CCCCO1)CC2 (stereo unspecified),2.58
2,COCCNC(=O)c1ccoc1CN1c2ccccc2CC1C (stereo unspecified),5.41
3,COc1ccc(OC)c(Nc2nc3c(C)nn(C)c3c(=O)n2C)c1,-2.73
4,Cc1cccc(CN2C[C@@H](C)[C@@]3(CCN(CC(=O)N(C)C)C3=O)C2)c1,-0.979
5,Cc1nnc2n1CCN(C(=O)c1cc(Cl)c(Cl)n1C)C2,-4.05
6,COCCN1CCO[C@@H]2CN(C(=O)NCc3cccnc3)CC[C@@H]2C1,6.65
7,CC(NC(=O)C1=NN(C)C(=O)CC1)c1ccc(F)cc1F (stereo unspecified),-4.4
8,CCN1CCN(C2CCN(Cc3noc(C)n3)CC2)C1=O,-8.13
9,N#CC1(NC(=O)CN2CCC(c3ccnn3CCO)CC2)CCCC1,2.85
10,CCc1nc(CN2CCCC(NCc3cnc(C)s3)C2)no1 (stereo unspecified),-9.26
11,CCc1nnsc1C(=O)N1CCCC1c1c(C)nn(C)c1OC (stereo unspecified),-1.67
12,OC(CNc1cncc(OCc2ccccc2)n1)c1ccco1 (stereo unspecified),-1.53
13,COC(=O)c1ccc(N2CCN(CCN3CCOCC3)C(C)C2)cc1 (stereo unspecified),-13.6
14,N#CC1(C(=O)N2C[C@@H]3CC[C@H]2CN(Cc2cscn2)C3)CCOCC1,2.39
15,Cc1c(C(C)NCc2cnn(C)c2)cnn1-c1ccccc1 (stereo unspecified),-5.78
16,Cc1ccsc1CN(CCN(C)C)C(=O)c1ccccc1C#N,-119
17,CCNC(=O)NC[C@@H]1C=C(C)[C@H](CC(=O)NCCN(C)C)C[C@H]1C(C)C,2.43
18,CCC(CNC(=O)c1ccc(F)cc1F)N1CCc2ccccc2C1 (stereo unspecified),10.9
19,O=C(Nc1ccc2ncccc2c1)C1CC(=O)N(Cc2ccccn2)C1 (stereo unspecified),3.31
20,O=C(NC1CC1)N1CC[C@H](OCC2CC2)[C@@H]1Cc1cccnc1,1.36
21,Cc1ncsc1C(=O)NCCCN1CCCCCC1=O,-3.51
22,O=C(c1ccccc1Cl)N1CC[C@H](O)[C@@H](N2CCOCC2)CC1,-4.91
23,O=C(CNC(Cn1cccn1)c1ccccc1)Nc1cnccn1 (stereo unspecified),7.34

row,Structure (SMILES),cytotoxicity at 10 µM [%]
1,CCN(CC)C(=O)CCc1c(C)nc2cc(O)nn2c1C,0.33
2,O=C(O)c1ccc(COc2cccc(Cl)c2)s1,8.96
3,CC(NC(=O)N(C)CCCOc1ccccc1)c1nncn1C (stereo unspecified),-5.4
4,CC1(C(=O)N2CCOCC2)CNCCO1 (stereo unspecified),1.2
5,O=C(c1cccnc1)N1Cc2nccn2CC(COc2cccnc2)C1 (stereo unspecified),4.01
6,O=C(NCCn1ccnc1)c1cccc(Br)c1,9.3
7,N#Cc1ccc(CN(CC(N)=O)C2CCCC2)c(Br)c1,30.1
8,CCOCCN1CCN(Cc2coc(-c3cccc(F)c3)n2)CC1,-2.87
9,CC(O)CN1CCN(Cc2cccc(C(=O)N3CCCCC3)c2)CC1 (stereo unspecified),-4.83
10,CN1CCN(C(=O)CCCc2ccccn2)c2ccc(F)cc21,1.66
11,CCn1ncc(CN2CCc3nc(-c4cccnc4)nc(O)c3C2)c1C,-23.7
12,CCN1C(=O)CCC12CCC(NC(=O)c1ccncc1F)CC2 (stereo unspecified),0.758
13,Cc1ccc(N2CCCC(NCc3cc(C)on3)C2)nn1 (stereo unspecified),-4.8
14,COCCNS(=O)(=O)c1cccc(CSC)c1,11.9
15,COc1ccc(S(=O)(=O)N[C@H]2CN(C(C)=O)C[C@@H]2C2CC2)cc1C,4.57
16,CCS(=O)(=O)N1Cc2c(Cn3ccnc3)nn(C(C)C)c2C1,11.5
17,CCN1CCC(N2CCN(c3cc(-c4nc(C)no4)ccn3)CC2)CC1,-3.79
18,CC(=O)N1CCN(c2cnnc(N3CCCC3)c2)CC1,8.19
19,Cc1noc(C)c1-c1cncc(C2CCCN2Cc2c[nH]cn2)n1 (stereo unspecified),-12.4
